According to ChEMBL document CHEMBL2390912, “Aromatic glycosyl disulfide derivatives: evaluation of their inhibitory activities against Trypanosoma cruzi” (Bioorg Med Chem Lett, 2013):

Tests used:
Trypanosoma cruzi [1] = test: Trypanocidal activity against Trypanosoma cruzi Y trypomastigotes infected in human HeLa cells at 4 degC after 18 hrs by hemocytometric analysis; assay type: functional, organism-based
Trypanosoma cruzi [2] = test: Trypanocidal activity against Trypanosoma cruzi Y trypomastigotes infected in human HeLa cells at 37 degC after 18 hrs by resazurin assay; assay type: functional, organism-based
Summary of the method: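 Tissue culture-derived trypomastigotes treated for 18 h at 37 °C. Read-out by fluorescence.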

Question: What does the source list for `O=C(Cn1ccnc1[N+](=O)[O-])NCc1ccccc1` [BENZNIDAZOLE]?
Answer: IC50 (Trypanosoma cruzi [1]): ≥ 500 µM; IC50 (Trypanosoma cruzi [2]): 25.6 µM
